Values after ≈ are worked out from the molar mass of the structure shown.
Experiments:
Format in all cases: functional
[1] = test system: Candida albicans; experiment: Antifungal activity against Candida albicans KCCM 50235 after 1 day; details: KCCM 50235, 24 h
Procedure, shortened: (§1)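 MIC found by twofold broth dilution in modified Sabouraud dextrose broth. Approximately 1 × 10⁵ cells/mL inoculated. Final agent concentrations ranged from 0.2 to 50.0, compared against fluconazole and 5-fluorocytosine. Read after 1 day at 37 °C.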

[2] = test system: Aspergillus flavus; experiment: Antifungal activity against Aspergillus flavus KCCM 11899 after 2 days; details: KCCM 11899, 48 h
Procedure, shortened: (§2)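 Twofold broth dilution in modified Sabouraud dextrose broth. Inoculum about 1 × 10⁵ cells/mL. Agents tested at final concentrations of 0.2 to 50.0, with fluconazole and 5-fluorocytosine as standards.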

[3] = test system: Pichia kudriavzevii; experiment: Antifungal activity against Candida krusei KCCM 11655 after 1 day; details: KCCM 11655, 24 h; procedure, shortened: as §1
[4] = test system: Candida tropicalis; experiment: Antifungal activity against Candida tropicalis KCCM 50662 after 1 day; details: KCCM 50662, 24 h; procedure, shortened: as §1
[5] = test system: Aspergillus niger; experiment: Antifungal activity against Aspergillus niger KCTC 1231 after 2 days; details: KCTC 1231, 48 h; procedure, shortened: as §2
[6] = test system: Cryptococcus neoformans; experiment: Antifungal activity against Cryptococcus neoformans KCCM 50564 after 1 day; details: KCCM 50564, 24 h; procedure, shortened: as §1

COC(=O)c1c(N)oc2c(C)c(C)c(O)cc12
MIC [1]: 50 µg/mL (≈ 213 µM)
MIC [2]: 25 µg/mL (≈ 106 µM)
MIC [3]: 25 µg/mL (≈ 106 µM)
MIC [4]: 50 µg/mL (≈ 213 µM)
MIC [5]: 6.3 µg/mL (≈ 26.8 µM)
MIC [6]: 25 µg/mL (≈ 106 µM)

COC(=O)c1c(N)oc2cc(C)c(O)cc12
MIC [1]: 25 µg/mL (≈ 113 µM)
MIC [2]: 25 µg/mL (≈ 113 µM)
MIC [3]: 3.2 µg/mL (≈ 14.5 µM)
MIC [4]: 25 µg/mL (≈ 113 µM)
MIC [5]: 12.5 µg/mL (≈ 56.5 µM)
MIC [6]: 12.5 µg/mL (≈ 56.5 µM)

COC(=O)c1c(N)oc2ccc(O)cc12
MIC [1]: 1.6 µg/mL (≈ 7.72 µM)
MIC [2]: 12.5 µg/mL (≈ 60.3 µM)
MIC [3]: 6.3 µg/mL (≈ 30.4 µM)
MIC [4]: 3.2 µg/mL (≈ 15.4 µM)
MIC [5]: 3.2 µg/mL (≈ 15.4 µM)
MIC [6]: 12.5 µg/mL (≈ 60.3 µM)

CCOC(=O)c1c(N)oc2ccc(O)cc12
MIC [1]: 1.6 µg/mL (≈ 7.23 µM)
MIC [2]: 6.3 µg/mL (≈ 28.5 µM)
MIC [3]: 12.5 µg/mL (≈ 56.5 µM)
MIC [4]: 3.2 µg/mL (≈ 14.5 µM)
MIC [5]: 3.2 µg/mL (≈ 14.5 µM)
MIC [6]: 12.5 µg/mL (≈ 56.5 µM)

COC(=O)c1c(N)oc2cc(Cl)c(O)cc12
MIC [1]: 25 µg/mL (≈ 103 µM)
MIC [2]: 6.3 µg/mL (≈ 26.1 µM)
MIC [3]: 25 µg/mL (≈ 103 µM)
MIC [4]: 12.5 µg/mL (≈ 51.7 µM)
MIC [5]: 6.3 µg/mL (≈ 26.1 µM)
MIC [6]: 12.5 µg/mL (≈ 51.7 µM)

CCOC(=O)c1c(N)oc2cc(Cl)c(O)cc12
MIC [1]: 12.5 µg/mL (≈ 48.9 µM)
MIC [2]: 12.5 µg/mL (≈ 48.9 µM)
MIC [3]: 25 µg/mL (≈ 97.8 µM)
MIC [4]: 12.5 µg/mL (≈ 48.9 µM)
MIC [5]: 25 µg/mL (≈ 97.8 µM)
MIC [6]: 50 µg/mL (≈ 196 µM)

CCOC(=O)c1c(N)oc2c(C)cc(O)c(C)c12
MIC [1]: 6.3 µg/mL (≈ 25.3 µM)
MIC [2]: 12.5 µg/mL (≈ 50.1 µM)
MIC [3]: 3.2 µg/mL (≈ 12.8 µM)
MIC [4]: 6.3 µg/mL (≈ 25.3 µM)
MIC [5]: 12.5 µg/mL (≈ 50.1 µM)
MIC [6]: 12.5 µg/mL (≈ 50.1 µM)

Cc1cc2oc(N)c(C#N)c2cc1O
MIC [1]: 50 µg/mL (≈ 266 µM)
MIC [2]: 12.5 µg/mL (≈ 66.4 µM)
MIC [3]: 0.8 µg/mL (≈ 4.25 µM)
MIC [4]: > 50 µg/mL
MIC [5]: > 50 µg/mL
MIC [6]: 3.2 µg/mL (≈ 17 µM)

N#Cc1c(N)oc2ccc(O)cc12
MIC [1]: 12.5 µg/mL (≈ 71.8 µM)
MIC [2]: 12.5 µg/mL (≈ 71.8 µM)
MIC [3]: 25 µg/mL (≈ 144 µM)
MIC [4]: 6.3 µg/mL (≈ 36.2 µM)
MIC [5]: 6.3 µg/mL (≈ 36.2 µM)
MIC [6]: 12.5 µg/mL (≈ 71.8 µM)

Cc1c(O)ccc(O)c1C
MIC [1]: 50 µg/mL (≈ 362 µM)
MIC [2]: 12.5 µg/mL (≈ 90.5 µM)
MIC [3]: 25 µg/mL (≈ 181 µM)
MIC [4]: > 50 µg/mL
MIC [5]: 50 µg/mL (≈ 362 µM)
MIC [6]: 12.5 µg/mL (≈ 90.5 µM)

COC(=O)c1c(N)oc2c(C)c(C)c(O)c(Sc3ccccc3)c12
MIC [1]: 25 µg/mL (≈ 72.8 µM)
MIC [2]: 25 µg/mL (≈ 72.8 µM)
MIC [3]: 6.3 µg/mL (≈ 18.3 µM)
MIC [4]: 25 µg/mL (≈ 72.8 µM)
MIC [5]: 12.5 µg/mL (≈ 36.4 µM)
MIC [6]: 1.6 µg/mL (≈ 4.66 µM)

COC(=O)c1c(N)oc2c(C)c(C)c(O)c(Sc3ccc(C)cc3)c12
MIC [1]: 25 µg/mL (≈ 69.9 µM)
MIC [2]: 25 µg/mL (≈ 69.9 µM)
MIC [3]: 3.2 µg/mL (≈ 8.95 µM)
MIC [4]: 25 µg/mL (≈ 69.9 µM)
MIC [5]: 25 µg/mL (≈ 69.9 µM)
MIC [6]: 6.3 µg/mL (≈ 17.6 µM)

COC(=O)c1c(N)oc2c(C)c(C)c(O)c(Sc3ccc(C)c(C)c3)c12
MIC [1]: 25 µg/mL (≈ 67.3 µM)
MIC [2]: 3.2 µg/mL (≈ 8.61 µM)
MIC [3]: 3.2 µg/mL (≈ 8.61 µM)
MIC [4]: 25 µg/mL (≈ 67.3 µM)
MIC [5]: 12.5 µg/mL (≈ 33.7 µM)
MIC [6]: 1.6 µg/mL (≈ 4.31 µM)

COC(=O)c1c(N)oc2c(C)c(C)c(O)c(Sc3cccc(F)c3)c12
MIC [1]: > 50 µg/mL
MIC [2]: 3.2 µg/mL (≈ 8.85 µM)
MIC [3]: 25 µg/mL (≈ 69.2 µM)
MIC [4]: 50 µg/mL (≈ 138 µM)
MIC [5]: 1.6 µg/mL (≈ 4.43 µM)
MIC [6]: 6.3 µg/mL (≈ 17.4 µM)

COC(=O)c1c(N)oc2c(C)c(C)c(O)c(Sc3cccc(C)c3)c12
MIC [1]: > 50 µg/mL
MIC [2]: > 50 µg/mL
MIC [3]: > 50 µg/mL
MIC [4]: > 50 µg/mL
MIC [5]: > 50 µg/mL
MIC [6]: 1.6 µg/mL (≈ 4.48 µM)

COC(=O)C(C#N)C1=C(Cl)C(=O)C(C)=C(C)C1=O (stereo not drawn)
MIC [1]: 50 µg/mL (≈ 187 µM)
MIC [2]: 12.5 µg/mL (≈ 46.7 µM)
MIC [3]: 25 µg/mL (≈ 93.4 µM)
MIC [4]: 50 µg/mL (≈ 187 µM)
MIC [5]: 25 µg/mL (≈ 93.4 µM)
MIC [6]: 6.3 µg/mL (≈ 23.5 µM)

OC(Cn1cncn1)(Cn1cncn1)c1ccc(F)cc1F [FLUCONAZOLE]
MIC [1]: 50 µg/mL (≈ 163 µM)
MIC [2]: 25 µg/mL (≈ 81.6 µM)
MIC [3]: 12.5 µg/mL (≈ 40.8 µM)
MIC [4]: 6.3 µg/mL (≈ 20.6 µM)
MIC [5]: 12.5 µg/mL (≈ 40.8 µM)
MIC [6]: 6.3 µg/mL (≈ 20.6 µM)

Nc1nc(=O)[nH]cc1F [FLUCYTOSINE]
MIC [1]: 6.3 µg/mL (≈ 48.8 µM)
MIC [2]: 6.3 µg/mL (≈ 48.8 µM)
MIC [3]: 12.5 µg/mL (≈ 96.8 µM)
MIC [4]: 6.3 µg/mL (≈ 48.8 µM)
MIC [5]: 12.5 µg/mL (≈ 96.8 µM)
MIC [6]: 12.5 µg/mL (≈ 96.8 µM)

Source: ChEMBL document CHEMBL1268841, “Synthesis and antifungal activity of benzofuran-5-ols” (2010)
